Compound activity deposited in PubChem BioAssay by several laboratories.
FLuc act counter – affects firefly luciferase, flagging false hits in luciferase stimulation screens; ATPlite luciferase biochemical, luminescence, 10 min; 0 = ATP-free wells, 1 = DMSO control; P08659; activation factor at 10 µM; 200,000 tested, under 10 active;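 active = luciferase activation factor, scaled between plate controls, of at least 2 with compound at 10 µM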
Target sequence (P08659 whole entry, looked up): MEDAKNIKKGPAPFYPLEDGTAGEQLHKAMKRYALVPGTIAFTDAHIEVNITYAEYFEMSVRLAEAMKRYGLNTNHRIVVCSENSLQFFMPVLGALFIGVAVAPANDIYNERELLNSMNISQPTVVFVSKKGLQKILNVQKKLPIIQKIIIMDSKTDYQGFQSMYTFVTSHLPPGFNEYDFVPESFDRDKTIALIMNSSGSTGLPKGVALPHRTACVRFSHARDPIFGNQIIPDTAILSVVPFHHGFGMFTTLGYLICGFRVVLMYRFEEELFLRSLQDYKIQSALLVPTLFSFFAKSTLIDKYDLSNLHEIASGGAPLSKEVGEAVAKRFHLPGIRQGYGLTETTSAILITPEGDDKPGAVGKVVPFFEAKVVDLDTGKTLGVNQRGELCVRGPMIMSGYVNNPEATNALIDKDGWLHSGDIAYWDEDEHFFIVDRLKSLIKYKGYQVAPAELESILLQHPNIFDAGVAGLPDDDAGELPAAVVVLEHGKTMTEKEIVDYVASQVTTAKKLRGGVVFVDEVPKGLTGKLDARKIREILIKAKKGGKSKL
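Assay system: Luciferase/luciferin detection reagent, cell-free biochemical luciferase assay / Read-out: luciferase activation / Benchmarks: No-ATP low control, compound-free enzyme-plus-ATP high control / Medium: PBS buffer for ATP / Detection: luminescence measurement of luciferase light output / Schedule: 10 min at ambient temperature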
APP 5'UTR act – APP 5'UTR luciferase reporter activation | 1% of 190,000 active | activation, % at 2 µM | SH-SY5Y APP 5'UTR luciferase reporter, luminescence; zero percent = DMSO vehicle wells | AID 1276;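 active = activation above a set limit, based on mean plus 3 SD of controls, cut at about 140% in these data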
NF-kB expr up – raises NF-kB expression in human neuronal cells; 1.6% of 190,000 active; NF-kB reporter expression; stronger effect = higher value; fold change at 12.5 µM; AID 1239; in the data active = fold change above about 3.3
FLuc inh counter – Photinus pyralis luciferase inhibition counter-screen; ATPLite firefly luciferase biochemical luminescence, 10 min; P08659; 1.5% of 200,000 active; AID 1006; inhibition, % at 10 µM;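 active = inhibition above about 50% when tested at 10 µM, limit read from the data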
STAT1 act – STAT1 signaling activation; NIH 3T3 STAT1-luciferase reporter, IFN-gamma, luminescence; 100% = IFN-gamma alone, no compound; activation (% of control), % at 5.5 µM; 2.6% of 200,000 active;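 active = activation above the screen-wide mean activation plus 3 SD, cut at about 130% in these data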;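 note: raw ratio to IFN-gamma control signal so 100% means no change and 0% no light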
* = called active by the depositor; x = no result shown. A selection: hits, their analogues and other compounds. The true share with any hit is near 4.1%.

SMILES	FLuc act counter	APP 5'UTR act	NF-kB expr up	FLuc inh counter	STAT1 act
O=C(Nc1ccc(Cl)cc1)Nc1cccnc1	0.7	12	2	35	114
CCCn1nnc(NC(=O)c2ccc(OCC)c(Cl)c2)n1	0.9	14	1.2	10	94
Cc1ccc(SCc2nc(-c3ccccn3)no2)cc1	1	37	1.7	4	125
Cc1cc(/C=C(\C#N)C(=O)O)c(C)n1C1CC1	1	-18	1.3	4	110
CN(C)c1ccc(C2=NOC(CN3C(=O)c4ccccc4S3(=O)=O)C2)cc1 (stereo not drawn)	0.9	93	3.4*	10	147*
Cc1ccc(NC(=O)c2cc3ccccc3oc2=O)cc1S(=O)(=O)N(C)C	0.1	-47	0.54	87*	45
Cc1cccc(-n2ncc3c(N4CCCC4)ncnc32)c1	0.1	138*	4.8*	87*	108
Cn1c(C(=O)NCCc2ccccc2)cc(=O)n(C)c1=O	1	-8	1.3	1	103
CCNC(=S)N/N=C(\C)c1ccc(N2CCOCC2)cc1	1	-5	1.3	-3	107
O=C(COc1ccccc1)Nc1ccc(NC(=O)c2ccco2)cc1	1	18	1.3	0	107
COc1cc(-c2cc(=O)c3c(O)cc(O)cc3o2)ccc1O	1	23	1.5	-3	103
Cc1nnc(SCc2cnc(-c3ccccc3)o2)[nH]c1=O	1.1	9	1.1	-7	102
Cc1ccccc1C(=O)Nc1ccc2c(c1)OCO2	0.3	177*	4.8*	74*	107
COC(=O)Nc1nnc(-c2ccccc2Cl)s1	0.4	53	2.4	55*	127
COc1ccc(NC(=O)NCCN2C(=O)C3C4C=CC(C4)C3C2=O)cc1 (stereo not drawn)	1	24	1.6	5	112
O=C(c1ccco1)N1CCn2c1nc1ccccc12	0.8	-5	2	24	125
NC(=O)c1ccccc1NC(=O)/C=C/c1ccc(Cl)cc1	0.2	160*	3	80*	144*
CC(=O)c1cc(NC(=O)c2ccccc2)c(=O)oc1C	1	9	6.1*	1	96
COCC(=O)/C=C1\Sc2ccccc2N1C	1	-6	1.4	2	102
Cn1c(NC(=O)CCC2CCCCC2)cc(=O)n(C)c1=O	0.9	131	3.8*	9	148*
O=C(Nc1ccc2oc(-c3ccccc3F)nc2c1)c1ncn[nH]1	0.5	138*	5.3*	53*	136*
Cc1cccc(C(=O)N2CCN(c3ncnc4c3cnn4-c3ccccc3)CC2)c1	1.1	-2	0.57	-6	91
COc1ccc(-c2cn3ccc4ccccc4c3n2)cc1	0.3	217*	14*	68*	120
Cc1cccc(Cc2nnc(CCC(=O)N(CC3CC3)CC3CCCO3)o2)c1 (stereo not drawn)	1	50	2.4	-3	136*
O=C(Cn1cnc2cc([N+](=O)[O-])ccc2c1=O)NC(c1ccccc1)c1ccccc1	1.1	10	1	-9	100
SMILES	FLuc act counter	APP 5'UTR act	NF-kB expr up	FLuc inh counter	STAT1 act
CCOC(=O)/C=C(\C)N1N=C(c2ccccc2)CC1c1ccccc1 (stereo not drawn)	0.9	83	2.5	9	142*
COc1cccc(-c2cn3nc(C)c(C)nc3n2)c1	0.8	141*	2.7	22	127
CNc1nc(-c2ccc3c(c2)CCN3C(=O)c2ccc(F)cc2)cs1	0.9	47	2	13	128
COc1cccc(-c2cc(C(=O)Nc3c(C)nn(Cc4ccccc4C)c3C)no2)c1	1.1	-3	0.65	-8	82
c1csc(C(c2nnnn2C2CCCCC2)N2CCN(c3nc4ccccc4s3)CC2)c1 (stereo not drawn)	1.1	-5	0.94	-5	105
C/C(=N\NC(=O)OC(C)(C)C)c1ccccc1Br	1	20	2.1	3	132*
CN(C)c1ccc(NC(=S)NC(=O)/C=C/c2ccco2)cc1	1.1	26	1.1	-9	109
CCOC(=O)c1sc(NC(=O)CSc2nc3c(cc2C#N)CCCCCC3)c(C#N)c1C	1.1	-1	0.96	-6	99
CC(=O)c1ccc2c3c(cccc13)C(=O)N(CCc1ccccc1)C2=O	1	97	1.7	-2	132*
Fc1ccc2c(Cl)c(-c3nnc(-c4cccs4)o3)sc2c1	0.7	146*	2.3	34	118
Cc1nc2ccc(NC(=O)c3ccccc3)cc2s1	0.8	82	2.6	20	131*
O=C(Nc1cccc(NC(=O)c2cccnc2)c1)c1cccnc1	1	-13	0.45	-3	94
Clc1ccc(Cn2ncc3c(N4CCCC4)ncnc32)cc1	1	15	0.6	3	96
Cc1ccc(CNC(=O)c2ccc(N(C)C)cc2)cc1	1	16	1.3	-2	101
CNC(=S)N/N=C(\C)c1ccc(N2CCOCC2)cc1	0.9	31	6.3*	14	98
O=C(CCCOc1ccc(Cl)cc1Cl)N1CCN(c2ccccn2)CC1	1.1	-8	0.91	-6	102
O=c1sc(Nc2ccccc2)nc2ccsc12	1	66	2.5	2	137*
C=C(C)CNC(=O)CCc1nnc(Cc2cccc(C(F)(F)F)c2)o1	1.1	57	2.7	-7	140*
O=C(OCc1ccccc1F)c1ccc2c(c1)-c1ccccc1C2=O	1	26	4.1*	2	108
O=C(Nc1nc2ccccc2[nH]1)c1ccc(Br)o1	0.3	91	3.6*	73*	144*
O=C(Nc1nc2ccccc2[nH]1)c1ccc([N+](=O)[O-])cc1	0.5	190*	3	51*	116
O=C(Nc1cccc(Br)c1)c1ccc(OC2CSC2)cc1	0.4	149*	3	58*	128
Cn1c2ccccc2c2cc(C(=O)NNC(=O)CCl)sc21	1.1	7	2	-8	133*
CCc1cc(C=NC2CCCCC2)c(O)s1	0.9	67	2.2	11	119
Nc1ccc2nc(-c3cccnc3)[nH]c2c1	0.9	x	1.1	12	108
SMILES	FLuc act counter	APP 5'UTR act	NF-kB expr up	FLuc inh counter	STAT1 act
O=C(NCCOc1ccccc1Cl)c1cc(F)c(F)cc1Cl	1	124	3.8*	-2	130*
CC(C)(O)c1cc(=O)sc2nc3ccccc3n12	0.5	78	3.6*	47	134*
COc1cc(C=O)ccc1OCCOCCOc1ccccc1Cl	1	0	1.2	0	95
CC(=O)Nc1ccc(N/C=C/C(=O)c2ccco2)cc1	0.6	50	2.4	37	141*
Cc1cccn2cc(-c3ccccc3)nc12	0.3	154*	4.3*	69*	138*
Cc1cccn2cc(-c3cccc(NC(=O)c4cccs4)c3)nc12	0.7	31	1.1	31	131*
[O-]/C(=C(\C(=S)Nc1cccc2ccccc12)[n+]1cccc(CO)c1)c1ccc(Cl)s1	1	10	1.1	-4	98
CCN(CC)S(=O)(=O)c1cc(NC(=O)c2ccc(Br)s2)ccc1C	0.9	34	1.2	13	138*
COc1ccc(-c2nnc(NC(=O)C3CCCO3)s2)cc1 (stereo not drawn)	0.7	55	1.9	28	142*
Cc1c(C(=O)Nc2ccccn2)oc2ccccc12	0.6	153*	4.5*	45	124
COc1ccc(OCCN2C(=O)c3ccccc3C2=O)cc1	1	8	1.7	0	126
